# Results from ChEMBL document CHEMBL4251655 (Eur J Med Chem, 2018).
# Experiments:
# [1] = biological target: T1, Serine/threonine-protein kinase Sgk1 (Homo sapiens) (UniProt O00141); test: Inhibition of recombinant human GST-tagged SGK1 expressed in baculovirus expression system at 1 uM relative to control
# T1 sequence (whole entry): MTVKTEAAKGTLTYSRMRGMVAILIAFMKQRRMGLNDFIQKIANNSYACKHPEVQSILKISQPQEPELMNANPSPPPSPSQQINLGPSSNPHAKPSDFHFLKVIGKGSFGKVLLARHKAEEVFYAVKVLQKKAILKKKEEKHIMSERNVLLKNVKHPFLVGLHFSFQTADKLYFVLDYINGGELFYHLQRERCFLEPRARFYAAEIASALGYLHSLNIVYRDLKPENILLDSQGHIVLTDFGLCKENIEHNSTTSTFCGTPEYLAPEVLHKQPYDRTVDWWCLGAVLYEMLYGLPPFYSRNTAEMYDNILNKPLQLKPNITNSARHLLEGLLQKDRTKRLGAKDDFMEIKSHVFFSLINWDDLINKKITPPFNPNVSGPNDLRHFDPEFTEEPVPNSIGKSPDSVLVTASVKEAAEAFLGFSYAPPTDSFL
# How it was run: (§1)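 Forty-kinase selectivity panel; each compound tested at a single 1 µM concentration in the presence of 1 mM ATP; result given as percent inhibition.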
# [2] = biological target: Mitogen-activated protein kinase 1 (Homo sapiens) (UniProt P28482); test: Inhibition of recombinant full length human GST-tagged MAPK1 expressed in Escherichia coli at 1 uM relative to control; how it was run: as §1
# [3] = biological target: Fibroblast growth factor receptor 1 (Homo sapiens) (UniProt P11362); test: Inhibition of recombinant human His-tagged FGFR1 cytoplasmic domain expressed in baculovirus expression system at 1 uM relative to control; how it was run: as §1
# [4] = biological target: Serine/threonine-protein kinase PAK 4 (Homo sapiens) (UniProt O96013); test: Inhibition of recombinant human GST-tagged PAK4 expressed in baculovirus expression system at 1 uM relative to control; how it was run: as §1
# [5] = biological target: Hepatocyte growth factor receptor (Homo sapiens) (UniProt P08581); test: Inhibition of recombinant human His-tagged c-Met cytoplasmic domain expressed in baculovirus expression system at 1 uM relative to control; how it was run: as §1
# [6] = biological target: Proto-oncogene tyrosine-protein kinase Src (Homo sapiens) (UniProt P12931); test: Inhibition of recombinant human full length His-tagged SRC expressed in baculovirus expression system at 1 uM relative to control; how it was run: as §1
# [7] = biological target: Serine/threonine-protein kinase 26 (Homo sapiens) (UniProt Q9P289); test: Inhibition of recombinant human full length GST-tagged MST4 expressed in baculovirus expression system at 1 uM relative to control; how it was run: as §1
# [8] = biological target: Casein kinase I isoform alpha (Homo sapiens) (UniProt P48729); test: Inhibition of recombinant full length human GST-tagged CSNK1A1 expressed in baculovirus expression system at 1 uM relative to control; how it was run: as §1
# [9] = biological target: Tyrosine-protein kinase Lck (Homo sapiens) (UniProt P06239); test: Inhibition of recombinant human full length His-tagged LCK expressed in baculovirus expression system at 1 uM relative to control; how it was run: as §1
# [10] = biological target: Calcium/calmodulin-dependent protein kinase type II subunit alpha (Homo sapiens) (UniProt Q9UQM7); test: Inhibition of recombinant full length human His-tagged CAMK2A expressed in baculovirus expression system at 1 uM relative to control; how it was run: as §1
# [11] = biological target: Insulin receptor (Homo sapiens) (UniProt P06213); test: Inhibition of recombinant human GST-tagged INSR cytoplasmic domain expressed in baculovirus expression system at 1 uM relative to control; how it was run: as §1
# [12] = biological target: T2, Serine/threonine-protein kinase 3 (Homo sapiens) (UniProt Q13188); test: Inhibition of recombinant human full length GST-tagged STK3 expressed in baculovirus expression system at 1 uM relative to control; how it was run: as §1
# T2 sequence (whole entry): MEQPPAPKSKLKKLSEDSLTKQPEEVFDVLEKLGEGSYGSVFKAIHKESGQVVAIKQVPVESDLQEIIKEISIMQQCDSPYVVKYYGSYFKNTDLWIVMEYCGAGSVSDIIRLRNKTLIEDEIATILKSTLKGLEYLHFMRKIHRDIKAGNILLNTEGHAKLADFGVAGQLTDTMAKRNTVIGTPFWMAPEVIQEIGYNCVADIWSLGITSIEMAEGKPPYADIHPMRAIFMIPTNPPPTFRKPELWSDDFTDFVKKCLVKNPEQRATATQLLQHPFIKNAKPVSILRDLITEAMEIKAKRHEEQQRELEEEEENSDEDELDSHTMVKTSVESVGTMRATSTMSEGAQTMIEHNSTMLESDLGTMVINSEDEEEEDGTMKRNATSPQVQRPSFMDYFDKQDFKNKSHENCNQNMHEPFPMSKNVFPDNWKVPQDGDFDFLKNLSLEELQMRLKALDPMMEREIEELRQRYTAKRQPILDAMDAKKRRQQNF
# [13] = biological target: Glycogen synthase kinase-3 beta (Homo sapiens) (UniProt P49841); test: Inhibition of recombinant human full length His-tagged GSK3beta expressed in baculovirus expression system at 1 uM relative to control; how it was run: as §1
# Serine/threonine-protein kinase 26 (Homo sapiens), sequence (Q9P289 2-416 limits assumed): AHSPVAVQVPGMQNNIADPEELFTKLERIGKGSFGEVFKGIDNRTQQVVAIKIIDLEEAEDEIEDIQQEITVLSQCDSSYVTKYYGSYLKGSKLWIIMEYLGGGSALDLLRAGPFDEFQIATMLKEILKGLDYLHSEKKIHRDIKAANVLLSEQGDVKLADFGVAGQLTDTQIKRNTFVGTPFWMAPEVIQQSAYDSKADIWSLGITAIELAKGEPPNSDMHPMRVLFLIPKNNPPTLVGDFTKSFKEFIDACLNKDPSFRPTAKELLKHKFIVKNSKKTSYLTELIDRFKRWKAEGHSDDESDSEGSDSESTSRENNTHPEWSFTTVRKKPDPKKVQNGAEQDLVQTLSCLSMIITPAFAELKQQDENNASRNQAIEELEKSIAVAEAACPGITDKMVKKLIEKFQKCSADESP
# Serine/threonine-protein kinase PAK 4 (Homo sapiens), sequence (O96013 whole entry, looked up, the tested form may be a part): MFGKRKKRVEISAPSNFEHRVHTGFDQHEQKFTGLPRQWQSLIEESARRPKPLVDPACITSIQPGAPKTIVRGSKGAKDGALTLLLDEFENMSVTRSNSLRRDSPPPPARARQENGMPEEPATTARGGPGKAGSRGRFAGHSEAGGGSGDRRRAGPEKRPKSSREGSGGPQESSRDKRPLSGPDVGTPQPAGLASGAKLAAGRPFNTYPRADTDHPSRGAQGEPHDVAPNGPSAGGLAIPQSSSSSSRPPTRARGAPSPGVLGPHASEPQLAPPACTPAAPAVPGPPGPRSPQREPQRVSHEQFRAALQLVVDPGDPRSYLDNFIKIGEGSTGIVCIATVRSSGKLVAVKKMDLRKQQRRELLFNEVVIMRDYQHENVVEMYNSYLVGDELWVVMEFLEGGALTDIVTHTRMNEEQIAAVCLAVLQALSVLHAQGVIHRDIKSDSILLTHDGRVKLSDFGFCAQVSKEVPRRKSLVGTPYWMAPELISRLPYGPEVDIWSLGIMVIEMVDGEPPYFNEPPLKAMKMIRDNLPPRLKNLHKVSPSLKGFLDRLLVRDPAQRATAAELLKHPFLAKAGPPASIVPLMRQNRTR
# Proto-oncogene tyrosine-protein kinase Src (Homo sapiens), sequence (P12931 2-536 limits assumed): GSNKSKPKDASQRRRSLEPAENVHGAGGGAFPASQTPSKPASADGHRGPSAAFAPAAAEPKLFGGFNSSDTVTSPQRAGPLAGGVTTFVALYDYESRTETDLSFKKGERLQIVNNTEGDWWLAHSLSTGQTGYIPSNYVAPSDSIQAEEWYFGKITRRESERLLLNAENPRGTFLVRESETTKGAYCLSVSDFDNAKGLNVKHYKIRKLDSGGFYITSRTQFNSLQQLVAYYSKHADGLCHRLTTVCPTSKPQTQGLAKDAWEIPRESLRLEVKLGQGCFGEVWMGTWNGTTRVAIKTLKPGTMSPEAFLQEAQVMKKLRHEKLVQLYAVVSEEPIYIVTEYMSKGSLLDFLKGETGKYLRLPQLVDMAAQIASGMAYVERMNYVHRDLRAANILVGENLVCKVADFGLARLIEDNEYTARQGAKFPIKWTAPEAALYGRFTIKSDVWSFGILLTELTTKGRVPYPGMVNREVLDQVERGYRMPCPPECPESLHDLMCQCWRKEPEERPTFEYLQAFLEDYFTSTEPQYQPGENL
# Hepatocyte growth factor receptor (Homo sapiens), sequence (P08581 whole entry, the tested form may be a part): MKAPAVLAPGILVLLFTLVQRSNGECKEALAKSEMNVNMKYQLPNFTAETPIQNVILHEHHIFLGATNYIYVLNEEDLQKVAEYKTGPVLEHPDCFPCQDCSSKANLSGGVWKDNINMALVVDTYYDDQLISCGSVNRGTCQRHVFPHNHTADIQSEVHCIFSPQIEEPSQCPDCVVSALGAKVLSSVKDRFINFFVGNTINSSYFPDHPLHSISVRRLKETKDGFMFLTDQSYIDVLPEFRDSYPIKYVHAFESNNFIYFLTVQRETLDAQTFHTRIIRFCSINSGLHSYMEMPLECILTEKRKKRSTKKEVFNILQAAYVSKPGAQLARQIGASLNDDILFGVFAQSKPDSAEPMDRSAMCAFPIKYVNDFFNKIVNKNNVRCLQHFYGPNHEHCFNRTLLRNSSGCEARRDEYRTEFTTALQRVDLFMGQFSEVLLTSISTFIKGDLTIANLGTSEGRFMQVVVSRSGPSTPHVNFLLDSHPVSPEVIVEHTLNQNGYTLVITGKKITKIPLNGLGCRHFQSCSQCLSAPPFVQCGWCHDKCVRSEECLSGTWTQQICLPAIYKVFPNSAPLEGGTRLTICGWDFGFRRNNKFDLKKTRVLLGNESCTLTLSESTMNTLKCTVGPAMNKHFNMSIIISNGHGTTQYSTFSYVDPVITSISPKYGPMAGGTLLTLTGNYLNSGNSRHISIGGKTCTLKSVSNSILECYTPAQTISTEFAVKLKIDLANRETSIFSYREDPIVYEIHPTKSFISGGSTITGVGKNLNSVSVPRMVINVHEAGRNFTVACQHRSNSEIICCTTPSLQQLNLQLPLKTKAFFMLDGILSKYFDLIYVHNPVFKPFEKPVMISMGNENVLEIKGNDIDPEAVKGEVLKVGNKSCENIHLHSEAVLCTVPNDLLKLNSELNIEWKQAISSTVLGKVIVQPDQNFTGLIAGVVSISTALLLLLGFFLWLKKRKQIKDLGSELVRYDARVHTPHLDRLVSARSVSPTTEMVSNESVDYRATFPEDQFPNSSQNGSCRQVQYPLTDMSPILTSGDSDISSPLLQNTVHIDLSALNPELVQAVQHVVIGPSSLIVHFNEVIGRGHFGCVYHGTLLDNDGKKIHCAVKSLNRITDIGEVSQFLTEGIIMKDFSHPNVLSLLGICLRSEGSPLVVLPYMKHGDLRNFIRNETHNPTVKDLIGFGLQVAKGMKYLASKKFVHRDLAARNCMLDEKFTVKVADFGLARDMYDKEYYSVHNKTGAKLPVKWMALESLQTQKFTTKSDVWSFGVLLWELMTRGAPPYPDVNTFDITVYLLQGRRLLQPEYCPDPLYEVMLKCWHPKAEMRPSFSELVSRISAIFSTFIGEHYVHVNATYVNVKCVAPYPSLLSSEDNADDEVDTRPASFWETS
# Mitogen-activated protein kinase 1 (Homo sapiens), sequence (P28482 whole entry, the tested form may be a part): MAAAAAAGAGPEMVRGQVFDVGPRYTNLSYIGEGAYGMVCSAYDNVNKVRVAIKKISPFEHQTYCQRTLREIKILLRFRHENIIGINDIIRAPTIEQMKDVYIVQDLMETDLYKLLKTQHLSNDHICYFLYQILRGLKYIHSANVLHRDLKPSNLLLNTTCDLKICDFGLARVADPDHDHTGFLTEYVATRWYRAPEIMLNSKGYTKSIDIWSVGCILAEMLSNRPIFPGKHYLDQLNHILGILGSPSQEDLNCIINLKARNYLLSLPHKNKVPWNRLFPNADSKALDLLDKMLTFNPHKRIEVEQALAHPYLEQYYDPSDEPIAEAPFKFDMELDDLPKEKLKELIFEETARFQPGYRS
# Casein kinase I isoform alpha (Homo sapiens), sequence (P48729 2-337 limits assumed): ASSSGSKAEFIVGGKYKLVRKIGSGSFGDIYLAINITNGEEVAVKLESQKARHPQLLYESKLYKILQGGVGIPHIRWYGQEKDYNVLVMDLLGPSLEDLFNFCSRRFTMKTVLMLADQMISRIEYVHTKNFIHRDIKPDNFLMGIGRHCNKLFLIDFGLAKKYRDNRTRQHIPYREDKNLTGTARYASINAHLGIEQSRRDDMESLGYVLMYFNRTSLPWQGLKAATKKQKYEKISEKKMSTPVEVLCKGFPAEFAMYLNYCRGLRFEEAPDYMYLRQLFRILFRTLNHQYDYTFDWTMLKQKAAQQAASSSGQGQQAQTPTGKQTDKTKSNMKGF
# Calcium/calmodulin-dependent protein kinase type II subunit alpha (Homo sapiens), sequence (Q9UQM7 whole entry, the tested form may be a part): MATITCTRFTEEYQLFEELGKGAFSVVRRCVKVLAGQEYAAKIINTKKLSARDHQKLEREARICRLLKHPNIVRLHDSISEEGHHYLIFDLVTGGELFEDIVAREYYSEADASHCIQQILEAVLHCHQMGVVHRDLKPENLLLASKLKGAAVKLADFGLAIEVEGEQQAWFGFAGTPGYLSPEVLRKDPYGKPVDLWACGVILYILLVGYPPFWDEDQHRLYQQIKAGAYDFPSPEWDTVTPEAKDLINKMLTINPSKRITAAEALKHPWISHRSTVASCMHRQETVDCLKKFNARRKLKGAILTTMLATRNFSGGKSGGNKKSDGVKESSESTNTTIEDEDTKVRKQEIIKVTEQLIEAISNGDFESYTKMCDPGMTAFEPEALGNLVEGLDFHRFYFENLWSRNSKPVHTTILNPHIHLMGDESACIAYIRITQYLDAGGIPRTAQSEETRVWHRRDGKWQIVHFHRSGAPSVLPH
# Tyrosine-protein kinase Lck (Homo sapiens), sequence (P06239 2-509 limits assumed): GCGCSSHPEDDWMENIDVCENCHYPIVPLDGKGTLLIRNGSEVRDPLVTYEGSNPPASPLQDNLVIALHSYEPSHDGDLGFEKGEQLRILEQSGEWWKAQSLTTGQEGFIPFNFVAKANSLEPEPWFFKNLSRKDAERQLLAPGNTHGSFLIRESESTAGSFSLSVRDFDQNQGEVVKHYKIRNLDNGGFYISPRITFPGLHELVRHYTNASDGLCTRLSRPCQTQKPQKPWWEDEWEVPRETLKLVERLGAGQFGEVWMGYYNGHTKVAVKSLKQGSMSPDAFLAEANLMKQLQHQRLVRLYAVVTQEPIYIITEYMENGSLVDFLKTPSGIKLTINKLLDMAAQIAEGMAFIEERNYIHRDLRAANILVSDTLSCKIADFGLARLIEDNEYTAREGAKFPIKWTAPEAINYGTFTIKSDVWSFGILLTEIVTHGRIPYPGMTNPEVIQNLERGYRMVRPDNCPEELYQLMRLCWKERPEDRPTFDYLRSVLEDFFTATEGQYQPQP
inhibition [1] [%],inhibition [2] [%],inhibition [3] [%],inhibition [4] [%],inhibition [5] [%],inhibition [6] [%],inhibition [7] [%],inhibition [8] [%],inhibition [9] [%],inhibition [10] [%],inhibition [11] [%],inhibition [12] [%],inhibition [13] [%],SMILES
-2,20,2,9,11,8,59,15,4,6,-2,40,7,COc1cc(C)c(C(N)=O)cc1C(=O)Nc1cccc(-c2nncn2C(C)C)n1
–,8,-6,8,7,4,10,0,8,12,-1,-1,0,COc1ccc(S(N)(=O)=O)cc1C(=O)Nc1cccc(-c2nncn2C(C)C)n1
1,3,2,10,-6,1,17,0,11,13,-2,13,6,COc1cc(C)c(S(N)(=O)=O)cc1C(=O)Nc1cccc(-c2nncn2C(C)C)n1
-9,19,-2,20,5,7,35,6,13,6,6,0,0,COc1ccc(C(N)=O)cc1C(=O)Nc1cccc(-c2nncn2C(C)C)n1
1,2,2,-1,-6,-1,14,-1,-6,3,0,10,3,COc1cc(C)c(S(C)(=O)=O)cc1C(=O)Nc1cccc(-c2nncn2C(C)C)n1
2,6,–,6,7,3,14,-3,4,-3,2,-1,-1,COc1ccc(S(C)(=O)=O)cc1C(=O)Nc1cccc(-c2nncn2C(C)C)n1
